Screening results (PubChem)
Compounds with a hit are over-represented: about 1.8% of the library has one in this group of screens.
M4 antag = antagonists of human muscarinic M4 receptor (CHRM4). P08173. CHO-hM4 cells, ACh EC80, Fluo-8 calcium fluorescence. inhibition, % at 3 µM. 360,000 compounds, 0.73% hits. AID 624125;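 active = inhibition above its plate's cutoff, the mean inhibition of sample wells plus 3 SD, cut at about 27% in these data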;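 note: 0% = acetylcholine EC80 with DMSO and 100% = DMSO without agonist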
Target sequence (P08173 whole entry, looked up): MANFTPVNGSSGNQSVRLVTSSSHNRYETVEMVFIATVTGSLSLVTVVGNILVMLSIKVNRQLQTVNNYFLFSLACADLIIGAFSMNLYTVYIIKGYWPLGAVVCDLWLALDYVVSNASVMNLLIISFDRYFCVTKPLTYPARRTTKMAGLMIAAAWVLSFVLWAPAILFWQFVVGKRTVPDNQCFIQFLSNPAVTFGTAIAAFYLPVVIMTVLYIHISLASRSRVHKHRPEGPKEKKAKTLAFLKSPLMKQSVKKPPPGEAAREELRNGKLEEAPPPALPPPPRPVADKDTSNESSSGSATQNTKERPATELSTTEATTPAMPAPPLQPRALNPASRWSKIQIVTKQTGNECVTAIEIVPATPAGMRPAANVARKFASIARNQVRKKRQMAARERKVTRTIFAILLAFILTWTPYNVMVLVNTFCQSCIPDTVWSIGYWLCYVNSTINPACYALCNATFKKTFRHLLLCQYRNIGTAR
M4 ag = CHRM4 agonism in calcium assay | CHO-K1 hM4/Gqi5, Fluo-8 calcium fluorescence; vehicle 0%, full acetylcholine response 100% | P08173 | activation, % at 3 µM | 360,000 compounds, 0.14% hits;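 active = activation above the run mean over all test wells plus 3 SD, cut at about 32% in these data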;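 note: peak over basal fluorescence ratio per well then scaled between controls; 0% = DMSO wells and 100% = acetylcholine at EC100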
CHRM5 PAM = potentiates acetylcholine response at human M5 receptor. AID 624038. 360,000 compounds, 0.3% hits. activation, % at 3 µM. P08912. CHO-K1 hM5, Fluo-8 calcium, ACh EC20 PAM; 0% = ACh EC20, 100% = ACh EC100;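 active = activation above the run cutoff, the mean activation of all test compounds plus 3 SD, cut at about 18% in these data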
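Assay system: CHO-K1 hM5 cells / Incubation: Fluo-8 loading 80 min at 37 °C plus 30 min room temperature / Technique: Fluo-8 calcium dye fluorescence, kinetic read / Repeats: single replicate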
CHRM5 agonist = CHRM5 agonism in calcium assay. P08912. CHO-K1 hM5 cells, Fluo-8 calcium fluorescence; 0% DMSO wells, 100% maximal acetylcholine response. activation, % at 3 µM. 360,000 compounds, 0.19% hits;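 active = activation above the run's mean over test compounds plus 3 SD, cut at about 23% in these data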;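 note: signal is peak over basal fluorescence ratio across the kinetic read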
M4 PAM = CHRM4 positive allosteric modulation; P08173; 360,000 compounds, 0.4% hits; activation, % at 3 µM; CHO-K1 hM4/Gqi5, Fluo-8 calcium fluorescence, ACh EC20; 0% = ACh EC20, 100% = maximal ACh;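 active = activation above its plate's cutoff, the mean activation of sample wells plus 3 SD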
CHRM5 antagonist = CHRM5 antagonism in calcium assay. CHO-hM5 cells, Fluo-8 calcium fluorescence, ACh EC80. 360,000 compounds, 0.59% hits. AID 624040. P08912. inhibition, % at 3 µM;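 active = inhibition above a per-plate cutoff, the mean of that plate's test compounds plus 3 SD, cut at about 27% in these data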;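 note: 0% = acetylcholine EC80 with DMSO and 100% = DMSO without agonist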
Active calls of the source: *; ! = not confirmed by another sample.

SMILES	M4 antag	M4 ag	CHRM5 PAM	CHRM5 agonist	M4 PAM	CHRM5 antagonist
Cc1cc(Cl)ccc1OCC(=O)Nc1ccncc1	6	11	-22	3	-4	33*
CN1CCN(C2Cc3ccc(F)cc3Sc3cc(F)c(Cl)cc32)CC1 (stereo not given)	24	10	-20	-15	-12	10
Cc1ccc(S(=O)(=O)N2CCC(=O)N(CCOC(=O)Nc3cccc(Cl)c3)CC2)cc1	0	10	30*	12	9	-86
CC(C)c1cc(C(=O)Nc2cc(Br)ccc2O)no1	4	1	-14	-4	-8	34*
O=[N+]([O-])c1ccc(-c2cccnc2)cc1	3	1	18*	2	1	4
O=C1Nc2ccc(Cl)cc2C(C#CC2CC2)(C(F)(F)F)O1 (stereo not given)	32*	-2	-11	-2	-15	4
COCCN1C(=O)COc2ccccc2C1C(=O)Nc1ccc2c(c1)OCCO2 (stereo not given)	1	0	-8	1	2	9
Nc1nc(SCc2ccccc2[N+](=O)[O-])c2ncn(Cc3ccccc3)c2n1	40*	5	-14	-4	-9	20
Cc1c(NC(=O)c2cccs2)cccc1-c1nc2ccccc2s1	31*	9	2	2	-1	19
COc1cc2cc(C(=O)NCCc3c[nH]c4ccccc34)c(N)nc2cc1OC	7	33*	-22	24*	-3	25
C[N+]12CCC(CC1)C(OC(=O)C(O)(c1ccccc1)c1ccccc1)C2 (stereo not given)	100*	0	-18	-2	-18	99*
CCC1=NN(C(=O)c2ccc(Br)cc2)C(O)(c2ccc(C)cc2)C1 (stereo not given)	-16	0	-4	-2	22*	-5
O=C(COC(=O)C1CC1)Nc1ccc(S(=O)(=O)N2CCOCC2)cc1	-7	0	6	1	10	14
COc1c2c(c(OC)c3ccccc13)[C@@]1(OC2)O[C@H](CCO)C[C@H](O)[C@H]1O	-1	0	4	1	1	0
O=C(O)/C=C/c1ccc([N+](=O)[O-])o1	-1	2	2	2	2	-3
O=C(NCc1ccco1)c1ccc2nccnc2c1	2	1	-2	-3	-1	10
CCCCC(O)(CCN1CCOCC1)c1ccc(Cl)cc1 (stereo not given)	68*	0	-21	-11	-34	32*
O=C(O)c1cnn(-c2nc(-c3ccc(F)cc3)cs2)c1C(F)(F)F	-6	0	4	-3	23*	-6
O=C(Nc1ccc2c(c1)OCCO2)Nc1ccc2c(c1)OCO2	-4	4	-9	-1	-3	2
CCc1nnc(NC(=O)CCN(c2cc(C)cc(C)c2)S(=O)(=O)c2ccc(Cl)cc2)s1	-15	1	19*	6	18	11
O=C(Nc1cccc(Cl)c1)c1nc[nH]c1C(=O)N1CCN(c2ccccc2)CC1	-8	2	2	4	0	1
COc1cc(NC(=O)CCl)ccc(=O)c1	-12	0	-2	-1	5	7
CN(C)CCCN1C(=O)c2cccc3c(Br)ccc(c23)C1=O	4	1	5	2	-11	9
CCOc1ccc(/C=N/NC(=O)c2nnn(-c3nonc3N)c2-c2cccs2)cc1	3	33*	6	33*	-2	7
O=C(Nc1ccc2c(c1)OCO2)c1ccc2sc([C@H]3C[C@H](O)[C@@H](CO)O3)nc2c1	-19	1	-2	0	16*	-4
SMILES	M4 antag	M4 ag	CHRM5 PAM	CHRM5 agonist	M4 PAM	CHRM5 antagonist
O=S(=O)(Nc1ccc2c(c1)OCO2)c1cccs1	-10	0	34*	-2	5	21
CC(C)C(C)NC(=O)COC(=O)C1CCN(S(=O)(=O)c2ccc3c(c2)OCCO3)CC1 (stereo not given)	-12	1	2	-1	2	-5
O=C(NCc1ccco1)c1cccc(NS(=O)(=O)c2ccccc2F)c1	18	1	19*	5	13	21
Cc1ccccc1S(=O)(=O)NC(=O)C1(C)CCN1C(=O)CCc1ccc(Cl)cc1Cl (stereo not given)	-5	0	1	0	-2	2
COc1ccncc1-c1csc(C(O)c2ccccc2)n1 (stereo not given)	13	1	-2	1	-3	3
Cc1ccccc1C(O)c1cccnc1 (stereo not given)	-10	1	3	-1	4	0
NCCC(=O)N1c2ccccc2Sc2ccc(Cl)cc21	38*	14	-33	-20	-14	61*
CCC(C)Sc1cccc(-c2nc3cc(C)ccn3c2NCc2ccccc2)c1 (stereo not given)	44*!	8	-26	-7	-12	17
NC1=NC(=O)C(Cc2ccc(F)cc2)S1 (stereo not given)	-6	1	2	1	3	-1
Cc1c(NC(=O)c2cc(-n3cnnc3)ccc2Cl)cccc1-c1nc2ccccc2s1	4	14	-11	0	-6	4
CC(C)NC(=O)c1ccc2c(=O)n(C3CCCC3)c(=S)[nH]c2c1	4	0	1	-2	7	-1
O=C1/C(=C\c2cc([N+](=O)[O-])ccc2O)SC(=S)N1Cc1ccc(Cl)cc1	30*	17	-11	16	-23	28*
CC1CCCN1c1ccnc2cc(Cl)ccc12 (stereo not given)	9	3	-8	-2	-8	17
CN(C)c1cc2c(c(N(C)C)c1)C(=O)c1ccccc1C2=O	-12	4	3	-10	20*	-11
O=C(Oc1cccc2cccnc12)c1ccc(N2C(=O)C3C4CCC(C4)C3C2=O)cc1 (stereo not given)	10	1	7	2	26*	2
CC1C(=O)N(Cc2cn(CCC3OCCCO3)nn2)CCS(=O)(=O)N1Cc1ccc(-c2ccc(Cl)c(Cl)c2)cc1 (stereo not given)	40*	21	-18	7	-12	36*
O=C(Cc1ccc(Cl)cc1)Nc1cc(Cl)ccn1	-7	-1	-2	-6	-18	2
Cc1ccccc1P(=O)(c1ccccc1)c1ccccc1C	-6	-1	-6	0	-1	19
CC(C)C(=O)Nc1cccc(C(=O)N2CCCCC2C)c1 (stereo not given)	-17	0	21*	1	6	-15
